# In ChEMBL document CHEMBL1121779, “Thiophene systems. 5. Thieno[3,4-b][1,5]benzoxazepines, thieno[3,4-b][1,5]benzothiazepines, and thieno[3,4-b][1,4]benzodiazepines as potential central nervous system agents” (1981):
# Calls of active or inactive are those of the source. The rule behind the calls is not given here.
# Tests used:
# [1] = tested on: Rattus norvegicus; assay: Reduction in motor activity in rats following p.o. administration.; type: functional
# Procedure, shortened: (§1)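 Rats in groups of five given graded oral doses. Locomotor activity counted per rat over 5 min at the time of peak effect, which was set earlier with a selected dose. MDD50 is the dose giving 50% reduction versus controls, taken from linear regression.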
# [2] = tested on: Mus musculus; assay: Compound was tested for the neuroleptic activity as measured by it's antagonism of d-amphetamine induced lethality in grouped mice(GAL) when administered perorally; 3.2-5.5; type: functional; conditions: po
# [3] = tested on: Mus musculus; assay: Inhibition of tetrabenazine induced depression in mice was following p.o. administration; Inactive.; type: functional, organism-based
# [4] = tested on: Mus musculus; assay: Compound was tested for the neuroleptic activity as measured by it's antagonism of d-amphetamine induced lethality in grouped mice(GAL) when administered perorally; Inactive at 20 mg/kg; type: functional, organism-based; design: dose 20 mg/kg
# [5] = tested on: Mus musculus; assay: Minimum effective dose causing antagonism of tetrabenazine induced depression in mice was determined when administered perorally; type: functional; conditions: po, read-out: MED
# [6] = tested on: Mus musculus; assay: Minimum effective dose causing antagonism of tetrabenazine induced depression in mice was determined when administered perorally; Inactive at 20 mg/kg; type: functional, organism-based; design: dose 20 mg/kg
# [7] = tested on: Mus musculus; assay: Compound was tested for the neuroleptic activity as measured by it's antagonism of d-amphetamine induced lethality in grouped mice(GAL) when administered perorally; type: functional; conditions: po
# [8] = tested on: Mus musculus; assay: Compound was tested for the neuroleptic activity as measured by it's antagonism of d-amphetamine induced lethality in grouped mice(GAL) when administered perorally; 9-33; type: functional; conditions: po
# [9] = tested on: Mus musculus; assay: Compound was tested for the neuroleptic activity as measured by it's antagonism of d-amphetamine induced lethality in grouped mice(GAL) when administered perorally; 1.4-3.1; type: functional; conditions: po
# [10] = tested on: Mus musculus; assay: Compound was tested for the neuroleptic activity as measured by it's antagonism of d-amphetamine induced lethality in grouped mice(GAL) when administered perorally; 0.09-0.24; type: functional; conditions: po
# [11] = tested on: Mus musculus; assay: Compound was tested for the neuroleptic activity as measured by it's antagonism of d-amphetamine induced lethality in grouped mice(GAL) when administered perorally; 0.1-0.6; type: functional; conditions: po
# [12] = tested on: Mus musculus; assay: Minimum effective dose causing antagonism of tetrabenazine induced depression in mice was determined when administered perorally; Inactive at 25 mg/kg; type: functional, organism-based; design: dose 25 mg/kg
# [13] = tested on: Mus musculus; assay: Compound was tested for the neuroleptic activity as measured by it's antagonism of d-amphetamine induced lethality in grouped mice(GAL) when administered perorally; Inactive; type: functional, organism-based
# [14] = tested on: Mus musculus; assay: Compound was tested for the neuroleptic activity as measured by it''s antagonism of d-amphetamine induced lethality in grouped mice(GAL) when administered perorally; Inactive at 20 mg/kg; type: functional, organism-based; design: dose 20 mg/kg
# [15] = tested on: Mus musculus; assay: Minimum effective dose causing antagonism of tetrabenazine induced depression in mice was determined when administered perorally; Inactive; type: functional, organism-based
# [16] = tested on: Mus musculus; assay: Compound was tested for the neuroleptic activity as measured by it's antagonism of d-amphetamine induced lethality in grouped mice(GAL) when administered perorally; 1-15; type: functional; conditions: po
# [17] = tested on: Mus musculus; assay: Compound was tested for the neuroleptic activity as measured by it's antagonism of d-amphetamine induced lethality in grouped mice(GAL) when administered perorally; 5.1-9; type: functional; conditions: po
# [18] = tested on: Rattus norvegicus; assay: Dose causing 50% reduction of motor activity in rats was measured when administered perorally; Inactive at 50 mg/kg; type: functional, organism-based; design: dose 50 mg/kg; procedure, shortened: as §1
# [19] = tested on: Mus musculus; assay: Compound was tested for the neuroleptic activity as measured by it's antagonism of d-amphetamine induced lethality in grouped mice(GAL) when administered perorally; 2.5-3.9; type: functional; conditions: po
# [20] = tested on: Mus musculus; assay: Compound was tested for the neuroleptic activity as measured by it's antagonism of d-amphetamine induced lethality in grouped mice(GAL) when administered perorally; 1.1-2.5; type: functional; conditions: po
# [21] = tested on: Mus musculus; assay: Compound was tested for the neuroleptic activity as measured by it's antagonism of d-amphetamine induced lethality in grouped mice(GAL) when administered perorally; 2.4-5.6; type: functional; conditions: po
# [22] = tested on: Mus musculus; assay: Compound was tested for the neuroleptic activity as measured by it's antagonism of d-amphetamine induced lethality in grouped mice(GAL) when administered perorally; 0.4-3.1; type: functional; conditions: po
# [23] = tested on: Mus musculus; assay: Compound was tested for the neuroleptic activity as measured by it's antagonism of d-amphetamine induced lethality in grouped mice(GAL) when administered perorally; 1.1-1.9; type: functional; conditions: po
# [24] = tested on: Mus musculus; assay: Compound was tested for the neuroleptic activity as measured by it's antagonism of d-amphetamine induced lethality in grouped mice(GAL) when administered perorally; 1.6-3.8; type: functional; conditions: po
structure (smiles),measurement,setting,value
CN1CCN(C2=Nc3cc(Cl)ccc3Nc3ccccc32)CC1 [CLOZAPINE],MDD50,[1],21 mg/kg
same,ED50,[2],4.2 mg/kg
same,MED,[3],inactive
CN1CCN(C2=Nc3ccccc3Sc3c2csc3Cl)CC1,ED50,[4],inactive
same,minimal effective dose,[5],1.6 mg/kg
CN1CCN(C2=Nc3cscc3Nc3ccccc32)CC1,MED,[6],inactive
same,ED50,[7],3.2 mg/kg
same,MDD50,[1],15 mg/kg
CN1CCN(C2=Nc3cscc3Nc3ccc(Cl)cc32)CC1,ED50,[7],≤ 5 mg/kg
same,MED,[3],inactive
CN1CCN(C2=Nc3cscc3Nc3ccc(F)cc32)CC1,ED50,[8],17.5 mg/kg
same,MED,[3],inactive
OCCN1CCN(C2=Nc3cc(Cl)ccc3Oc3cscc32)CC1,MDD50,[1],19.2 mg/kg
same,ED50,[9],2 mg/kg
same,MED,[3],inactive
CN(C)CCCN1c2ccccc2CCc2ccccc21 [IMIPRAMINE],minimal effective dose,[5],5 mg/kg
same,ED50,[7],> 50 mg/kg
same,MDD50,[1],>20 mg/kg
CN1CCN(C2=Nc3ccccc3Oc3ccc(Cl)cc32)CC1 [LOXAPINE],ED50,[10],0.14 mg/kg
same,MDD50,[1],0.6 mg/kg
same,MED,[3],inactive
CN1CCN(C2=Nc3ccccc3Sc3cscc32)CC1,ED50,[11],0.2 mg/kg
same,MED,[12],inactive
same,MDD50,[1],<10 mg/kg
CN1CCN(C2=Nc3cscc3N(C)c3ccccc32)CC1,minimal effective dose,[5],7.6 mg/kg
same,ED50,[7],6.5 mg/kg
same,MDD50,[1],51 mg/kg
Cc1ccc2c(c1)Oc1cscc1C(N1CCN(CCO)CC1)=N2,MDD50,[1],37 mg/kg
same,MED,[3],inactive
COc1ccc2c(c1)N=C(N1CCN(CCO)CC1)c1cscc1O2,ED50,[13],inactive
same,MED,[3],inactive
Cc1ccc2c(c1)N=C(N1CCN(CCO)CC1)c1cscc1O2,ED50,[14],inactive
same,MDD50,[1],27.2 mg/kg
CCN1CCN(C2=Nc3cc(C)ccc3Oc3cscc32)CC1,MDD50,[1],<50 mg/kg
same,MED,[15],inactive
same,ED50,[16],3.9 mg/kg
CCN1CCN(C2=Nc3cc(Cl)ccc3Oc3cscc32)CC1,MDD50,[1],<50 mg/kg
same,ED50,[17],6.8 mg/kg
same,MED,[3],inactive
CN1CCN(C2=Nc3cc(Cl)ccc3Sc3cscc32)CC1,ED50,[13],inactive
same,MED,[3],inactive
CN1CCN(C2=Nc3ccccc3Oc3cscc32)CC1,MED,[12],inactive
same,ED50,[7],1.4 mg/kg
same,MDD50,[1],1.3 mg/kg
OCCN1CCN(C2=Nc3ccccc3Oc3c2csc3Cl)CC1,MDD50,[18],inactive
same,ED50,[7],< 10 mg/kg
same,MED,[3],inactive
OCCN1CCN(C2=Nc3ccccc3Oc3cscc32)CC1,ED50,[7],< 10 mg/kg
same,MDD50,[1],5.4 mg/kg
same,MED,[3],inactive
Cc1cccc2c1N=C(N1CCN(CCO)CC1)c1cscc1O2,ED50,[14],inactive
COc1ccc2c(c1)Oc1cscc1C(N1CCN(C)CC1)=N2,ED50,[13],inactive
same,MED,[3],inactive
CN1CCN(C2=Nc3cc(Br)ccc3Oc3cscc32)CC1,ED50,[19],3.1 mg/kg
same,MDD50,[1],16.4 mg/kg
same,MED,[3],inactive
Cc1cc2c(cc1C)Sc1cscc1C(N1CCN(C)CC1)=N2,ED50,[13],inactive
same,MED,[3],inactive
CN1CCN(C2=Nc3cscc3N(C)c3ccc(Cl)cc32)CC1,ED50,[14],inactive
same,minimal effective dose,[5],1.56 mg/kg
same,MDD50,[1],4.1 mg/kg
CN1CCN(C2=Nc3cc(Cl)ccc3Oc3cscc32)CC1,MDD50,[1],9.6 mg/kg
same,MED,[3],inactive
same,ED50,[20],1.6 mg/kg
Cc1ccc2c(c1)Oc1cscc1C(N1CCN(C)CC1)=N2,ED50,[14],inactive
same,MED,[15],inactive
OCCN1CCN(C2=Nc3cc(Br)ccc3Oc3cscc32)CC1,ED50,[7],< 2.5 mg/kg
same,MED,[3],inactive
Cc1ccc2c(c1)N=C(N1CCN(C)CC1)c1cscc1O2,MDD50,[1],5.96 mg/kg
same,ED50,[21],3.6 mg/kg
same,MED,[15],inactive
Cc1cccc2c1N=C(N1CCN(C)CC1)c1cscc1O2,ED50,[22],1.2 mg/kg
same,MDD50,[1],>50 mg/kg
same,MED,[3],inactive
CCN1CCN(C2=Nc3ccccc3Oc3cscc32)CC1,MDD50,[1],1.66 mg/kg
same,MED,[3],inactive
same,ED50,[23],1.4 mg/kg
CN1CCN(C2=Nc3ccccc3Oc3c2csc3Cl)CC1,minimal effective dose,[5],12.5 mg/kg
same,ED50,[24],2.4 mg/kg
same,MDD50,[1],<50 mg/kg
COc1ccc2c(c1)N=C(N1CCN(C)CC1)c1cscc1O2,ED50,[13],inactive
CN1CCN(C2=Nc3cscc3N(C)c3ccc(F)cc32)CC1,ED50,[13],inactive
same,minimal effective dose,[5],6.25 mg/kg
OCCN1CCN(C2=Nc3ccccc3Sc3cscc32)CC1,ED50,[7],0.2 mg/kg
same,MDD50,[1],<10 mg/kg
same,MED,[3],inactive
